# Assay results pooled from the literature.
# Protocols differ between the studies behind these lines.
# Target: NUAK family SNF1-like kinase 1 (NUAK1, Homo sapiens, UniProt O60285)
# Residues used in one study (O60285 1-661): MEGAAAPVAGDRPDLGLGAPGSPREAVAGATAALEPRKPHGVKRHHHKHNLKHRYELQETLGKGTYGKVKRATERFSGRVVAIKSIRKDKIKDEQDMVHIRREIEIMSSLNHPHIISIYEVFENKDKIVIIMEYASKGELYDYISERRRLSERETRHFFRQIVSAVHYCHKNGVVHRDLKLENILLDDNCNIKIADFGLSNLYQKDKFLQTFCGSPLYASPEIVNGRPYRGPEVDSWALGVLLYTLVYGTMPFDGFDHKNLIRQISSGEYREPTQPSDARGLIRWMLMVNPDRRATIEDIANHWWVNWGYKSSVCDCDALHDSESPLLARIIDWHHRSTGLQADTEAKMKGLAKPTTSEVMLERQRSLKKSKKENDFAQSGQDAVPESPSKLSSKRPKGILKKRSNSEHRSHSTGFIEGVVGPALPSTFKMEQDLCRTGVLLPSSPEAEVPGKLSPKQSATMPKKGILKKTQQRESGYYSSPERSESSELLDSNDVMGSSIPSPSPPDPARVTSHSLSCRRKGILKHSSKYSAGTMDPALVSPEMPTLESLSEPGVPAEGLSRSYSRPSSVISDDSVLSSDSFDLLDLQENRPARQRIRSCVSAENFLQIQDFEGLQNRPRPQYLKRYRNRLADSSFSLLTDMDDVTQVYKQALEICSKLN
SMILES,assay,conditions,endpoint,result
C1=C/COCc2cc(ccc2OCCN2CCCC2)Nc2nccc(n2)-c2cccc(c2)COC/1,cell-free assay,0.1 µM,remaining signal,39%
CCCCC(=O)Nc1ccc(-c2ccc3ncn(CCC)c(=O)c3c2)cn1,"binding, competition with immobilised ligand",0.5 µM,remaining binding,73%
C#Cc1cc(-c2cc(Nc3nc(N[C@@H](C)c4ccc(F)cn4)ncc3Cl)n[nH]2)ccc1C=O,"enzyme activity, inhibitor",0.2 µM,inhibition,17.1%
C=CC(=O)N1CCC([C@@H]2CCNc3c(C(N)=O)c(-c4ccc(Oc5ccccc5)cc4)nn32)CC1,"enzyme activity, inhibitor",1 µM,inhibition,2%
C[C@H]1CC[C@H](n2c3cnccc3c3cnc(Nc4ccc5c(n4)CCN(C(=O)CO)C5)nc32)CC1,cell-free assay,1 µM,remaining signal,72%
CC(C)S(=O)(=O)c1ccc2nccc(Nc3ccc4sc(C5CCCC5)nc4c3)c2c1,"enzyme activity, inhibitor",1 µM,activity vs control,108%
C=CC(=O)N1CCC[C@@H](n2nc(-c3ccc(Oc4ccccc4)cc3)c3c(N)ncnc32)C1,"enzyme activity, inhibitor",1 µM,inhibition,10%
COc1ccc2[nH]c3c4[nH]c5ccc(OC)cc5c4c4c(c3c2c1)C(=O)NC4=O,binding,1 µM,remaining binding,25%
